The text below walks through data of PubChem BioAssay.

Activity calls are given as the source filed them.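 The calls were made as follows, unless noted: active = NADPH fluorescence slope more negative than the mean of all samples by about 3 SD, 99.7% confidence; inactive = the rest.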

A short description of assay [1]: inhibitors of TNFa-induced NFkB p65 translocation, primary screen, imaging, HUVEC, MLSMR starter and 10KST1 sets (AID 438;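 active = inhibition above 20% together with a positive visual image hit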;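 also: compound added about 3h40 before a 20 min TNFalpha stimulation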;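 as to inhibition: signal is the nuclear over cytoplasmic p65 intensity ratio per well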). Conditions: HUVEC TNFa-induced p65 nuclear translocation; cell count: measured here: nuclei count (cytotoxicity indicator), at 2.08 µM; inhibition: at 2 µM, stronger effect = higher value, 0% TNFa-plus-vehicle, 100% no-TNFa wells.
Assay [2] in a line: inhibitors of mutant huntingtin aggregation, primary screen, imaging, exon1htt(103Q)mCFP cells, high-content imaging (AID 483;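 active = visual image review flags a hit and inhibition of aggregation exceeds 20%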;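 also: compound exposure lasted 3 days before fixation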;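 as to nuclei count: percent of the per-plate median nuclei count of sample wells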). The conditions noted are these: exon1htt(103Q)mCFP cell line, aggregate imaging, at 2 µM; inhibition of aggregation: stronger effect = higher value; nuclei count: measured here: cell count, toxicity.
A short description of assay [3]: inhibitors of E-selectin induction by TNFa, primary screen, imaging, HUVEC, immunofluorescence, MLSMR starter and 10KST1 sets (AID 487;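 active = visually confirmed hit in the image check and inhibition above 20%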;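 as to inhibition: signal is fraction of cell area covered by stained E-selectin grains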;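 as to nuclei count: 100% = median nuclei count of all wells on the same plate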). Conditions: HUVEC TNFalpha-induced E-selectin immunofluorescence imaging, at 2 µM; inhibition: stronger effect = higher value; nuclei count: measured here: cell number, toxicity.
Assay [4] addresses Voltage-gated potassium channel subunit beta-2 (Rattus norvegicus) (UniProt P62483). The experiment in a line: KvBeta enzyme negative modulators, primary screen, biochemical, NADPH fluorescence (AID 622;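 active = fluorescence slope higher than the sample average by over 3 SD, cut at about -0.22 in these data, passing the limit was not always enough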;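 also: slope of raw intensity against log time taken from 70 to 1610 s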). Conditions: recombinant KvBeta, 4-cyanobenzaldehyde reduction, at 10 µM, stronger effect = higher value.
Assay [5] shares this target. The experiment in a line: KvBeta positive modulators, primary screen, biochemical, NADPH fluorescence (AID 623).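 Also: fluorescence intensity change per second fitted from 20 to 320 s.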 The conditions noted are these: Recombinant KvBeta, NADPH fluorescence decrease slope, 10 min; at 10 µM; stronger effect = lower value.
For assay [6], the target named is Muscarinic acetylcholine receptor M4 (Homo sapiens) (UniProt P08173). The experiment in a line: compounds altering M4/GIRK thallium flux, either direction, primary screen, M4 allosteric agonist project, cell-based, HEK293 M4/GIRK, BTC-AM (AID 625;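 active = fluorescence slope after compound addition differing from the mean of all tested samples at 99.7% confidence, mostly higher but some lower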;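 also: thallium influx through GIRK channels coupled to M4 in HEK293 cells with BTC-AM dye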). The conditions noted are these: at 10 µM, actives lie on both sides. Put shortly: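 Assay system: HEK293 cells with M4 receptor and GIRK channels / Controls: carbachol and DMSO controls / Schedule: 1 h dye loading, 2 min kinetic read / Technique: kinetic fluorescence with BTC-AM dye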

Assay [7] is described as follows: inhibitors of Sendai virus-induced IRF3 signaling, primary screen, TLR/RLR signaling modifier project, cell-based, Sendai virus stimulus, luciferase, 10K MLSCN set (AID 602276;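 active = inhibition at or above 50% at 10 µM; inactive = inhibition below 50%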;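 also: firefly luciferase from ISG56 promoter only with Renilla not read in this screen; 0% = Sendai virus plus DMSO and 100% = medium plus DMSO without virus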). Conditions: HEK293 RL24 IRF3 luciferase reporter, at 10 µM, stronger effect = higher value.
A short description of assay [8]: inhibitors of poly I:C-induced TLR3 signaling, primary screen, cell-based, poly I:C stimulus, luciferase, 10K MLSCN set (AID 602277;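 active = inhibition of the reporter signal at or above 50%; inactive = inhibition below 50%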). Conditions: HEK293-TLR3 RL24 IRF3 luciferase reporter, at 10 µM, stronger effect = higher value. A general note: A reporter such as luciferase makes a cellular process visible.

The inhibition is the relative decrease from the control value, in per cent.

Sequence of Voltage-gated potassium channel subunit beta-2 (Rattus norvegicus) (P62483 whole entry, looked up): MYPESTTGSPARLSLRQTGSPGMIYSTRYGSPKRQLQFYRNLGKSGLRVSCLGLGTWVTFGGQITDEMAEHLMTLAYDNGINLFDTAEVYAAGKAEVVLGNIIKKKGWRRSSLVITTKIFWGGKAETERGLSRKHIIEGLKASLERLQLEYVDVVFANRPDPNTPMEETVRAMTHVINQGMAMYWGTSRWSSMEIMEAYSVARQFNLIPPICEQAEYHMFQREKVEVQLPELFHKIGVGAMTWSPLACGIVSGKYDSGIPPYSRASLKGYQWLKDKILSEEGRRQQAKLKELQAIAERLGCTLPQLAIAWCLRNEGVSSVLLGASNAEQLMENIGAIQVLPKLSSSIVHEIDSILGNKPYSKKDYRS
Sequence of Muscarinic acetylcholine receptor M4 (Homo sapiens) (P08173 whole entry, looked up): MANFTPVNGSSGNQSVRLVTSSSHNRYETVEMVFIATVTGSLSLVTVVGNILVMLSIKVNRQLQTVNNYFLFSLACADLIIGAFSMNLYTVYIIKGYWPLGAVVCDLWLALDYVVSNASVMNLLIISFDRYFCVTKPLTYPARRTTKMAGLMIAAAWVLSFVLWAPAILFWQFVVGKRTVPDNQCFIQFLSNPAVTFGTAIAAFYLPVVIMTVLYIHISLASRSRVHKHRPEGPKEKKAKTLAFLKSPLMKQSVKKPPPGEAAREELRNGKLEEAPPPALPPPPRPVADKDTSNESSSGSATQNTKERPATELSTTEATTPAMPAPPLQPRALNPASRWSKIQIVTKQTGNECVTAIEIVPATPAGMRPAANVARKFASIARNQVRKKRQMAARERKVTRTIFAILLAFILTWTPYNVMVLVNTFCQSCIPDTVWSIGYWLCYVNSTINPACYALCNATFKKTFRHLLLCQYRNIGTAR

As to `COc1ccccc1NS(=O)(=O)c1ccc(NC(=O)c2nc3ncccn3n2)cc1`, the cell count in assay [1] was 266. For the same compound, the inhibition in assay [1] is 8.8% (inactive); in assay [3] it was -14% (inactive); in assay [7], 17.6% (inactive); in assay [8], 13.9% (inactive). Also, the inhibition of aggregation in assay [2] is 8.5% (inactive). The nuclei count in assay [2] turned out to be 86.7%; in assay [3], 93%. Moreover, the results for the fluorescence slope in assay [4] and in assay [6] were -0.571 (inactive) and 0.0057 (inactive), respectively. Moreover, the NADPH fluorescence slope in assay [5] was -7.6e-05 (inactive).

On to `CCOC(=O)N1CCC(Nc2c(-c3ccc(C)cc3)c(=O)c2=O)CC1`, for which, in assay [1], the cell count amounted to 801. Also, the inhibition in assay [1] is -12.2% (inactive); in assay [3] it was -33.6% (inactive); in assay [7], 2.25% (inactive); in assay [8], 16.5% (inactive). Also, the inhibition of aggregation in assay [2] was 26.1% (inactive). In addition, the nuclei count in assay [2] was found to be 89.2%; in assay [3], 106%. The fluorescence slope was -0.471 (inactive) in assay [4] and 0.007 (inactive) in assay [6]. In assay [5], the NADPH fluorescence slope is -3.2e-05 (inactive).

Take `N#C/C(C(=O)N1CCOCC1)=C1/SC=C(c2ccccc2)N1c1ccccc1`: in assay [1], the cell count was 327. Moreover, the inhibition is -5.5% (inactive) in assay [1], -118% (inactive) in assay [3], 12.4% (inactive) in assay [7] and 26.4% (inactive) in assay [8]. Besides, the inhibition of aggregation in assay [2] was 13.8% (inactive). In addition, the nuclei count in assay [2] worked out at 96.2%; in assay [3], 118%. Besides, the figures for the fluorescence slope in assay [4] and in assay [6] were -0.277 (inactive) and 0.00553 (inactive), respectively. The NADPH fluorescence slope in assay [5] is -3e-05 (inactive).

`CC(=O)NCC(=O)OC(C)C(=O)Nc1ccc(C(C)=O)cc1` (centres undefined): the cell count in assay [1] was 413. The inhibition is -12.7% (inactive) in assay [1], -12.6% (inactive) in assay [3], -0.376% (inactive) in assay [7] and 0.897% (inactive) in assay [8]. The inhibition of aggregation in assay [2] was 6.4% (inactive). Also, the nuclei count stood at 116% in assay [2] and 115% in assay [3]. The fluorescence slope in assay [4] is -0.591 (inactive); in assay [6] it was 0.0073 (inactive). Further, the NADPH fluorescence slope in assay [5] is -4.9e-05 (inactive).

Consider `O=S(=O)(NCCc1ccccn1)c1cccs1`, for which, in assay [1], the cell count is 601. In addition, the inhibition is -23% (inactive) in assay [1], -28.9% (inactive) in assay [3], 19.1% (inactive) in assay [7] and 34.4% (inactive) in assay [8]. The inhibition of aggregation in assay [2] is -31.3% (inactive). Further, the results for the nuclei count in assay [2] and in assay [3] were 119% and 147%, respectively. In addition, the figures for the fluorescence slope in assay [4] and in assay [6] were -0.417 (inactive) and 0.00561 (inactive), respectively. Moreover, the NADPH fluorescence slope in assay [5] is -0.000114 (inactive).

With `Cn1cccc1C(=O)NC(=O)CSc1nnc(C2CC2)n1-c1ccccc1`, the cell count in assay [1] was 670. Also, the inhibition is -2% (inactive) in assay [1], 27.3% (inactive) in assay [3], 26.6% (inactive) in assay [7] and 9.42% (inactive) in assay [8]. Further, the inhibition of aggregation in assay [2] is -30.7% (inactive). Further, the values for the nuclei count in assay [2] and in assay [3] were 93.6% and 62.6%, respectively. Moreover, the fluorescence slope was -0.589 (inactive) in assay [4] and 0.00691 (inactive) in assay [6]. Moreover, the NADPH fluorescence slope in assay [5] was 4.6e-06 (inactive).

As to `CCSc1oc(-c2ccco2)nc1S(=O)(=O)c1ccccc1`, in assay [1], the cell count was 584. The inhibition in assay [1] is -7.9% (inactive); in assay [3] it was 4.3% (inactive); in assay [7], -7.74% (inactive); in assay [8], -0.253% (inactive). In addition, the inhibition of aggregation in assay [2] is -18% (inactive). Besides, the nuclei count in assay [2] came out at 107%; in assay [3], 105%. The figures for the fluorescence slope in assay [4] and in assay [6] were -0.316 (inactive) and 0.00508 (inactive), respectively. Also, the NADPH fluorescence slope in assay [5] was -2.1e-05 (inactive).

In the case of `O=C(Nc1cccc(F)c1)N1CC=C(n2c(=O)[nH]c3ccccc32)CC1`, the cell count in assay [1] worked out at 312. Further, the inhibition in assay [1] is 5.7% (inactive); in assay [3] it was -37.9% (inactive); in assay [7], 15% (inactive); in assay [8], 15.5% (inactive). For the same compound, the inhibition of aggregation in assay [2] was 4.5% (inactive). Moreover, the nuclei count in assay [2] came out at 107%; in assay [3], 83.5%. Moreover, the fluorescence slope was -0.453 (inactive) in assay [4] and 0.00517 (inactive) in assay [6]. Moreover, the NADPH fluorescence slope in assay [5] is -0.000227 (inactive).

On to `CCc1cccc(NS(=O)(=O)c2c(C)n[nH]c2C)c1`, for which the cell count in assay [1] came to 679. Moreover, the inhibition in assay [1] was -8.8% (inactive); in assay [3], -135% (inactive); in assay [7], 4.66% (inactive); in assay [8] it was 19.7% (inactive). The inhibition of aggregation in assay [2] is -12.8% (inactive). The values for the nuclei count in assay [2] and in assay [3] were 124% and 111%, respectively. Moreover, the fluorescence slope in assay [4] was -0.465 (inactive); in assay [6] it was 0.00614 (inactive). The NADPH fluorescence slope in assay [5] was -1.4e-05 (inactive).

Regarding `CCNC(=O)CC(=O)Nc1ccccc1C(=O)O`, the cell count in assay [1] came out at 725. Moreover, the inhibition is -14.7% (inactive) in assay [1], -35.3% (inactive) in assay [3], 17.2% (inactive) in assay [7] and 16.6% (inactive) in assay [8]. Further, in assay [2], the inhibition of aggregation is 11.3% (inactive). Moreover, the nuclei count in assay [2] was 90.3%; in assay [3], 118%. Further, the fluorescence slope in assay [4] was -0.282 (inactive); in assay [6], 0.00586 (inactive). Further, the NADPH fluorescence slope in assay [5] was -2.6e-05 (inactive).

As for `CCOC(=O)CNS(=O)(=O)c1c(C)noc1C`, in assay [1], the cell count was found to be 562. Besides, the inhibition in assay [1] was -2.5% (inactive); in assay [3] it was -40.9% (inactive); in assay [7] it was 1.51% (inactive); in assay [8], 2.6% (inactive). The inhibition of aggregation in assay [2] is -0.2% (inactive). The nuclei count in assay [2] came to 108%; in assay [3], 105%. Further, the fluorescence slope in assay [4] was -0.441 (inactive); in assay [6], 0.00456 (inactive). For the same compound, the NADPH fluorescence slope in assay [5] is -0.000338 (inactive).

Take `Cn1c(=O)cc(OCC(=O)N2CCN(c3cccc(C(F)(F)F)c3)CC2)c2ccccc21`: the cell count in assay [1] worked out at 377. The inhibition was -8.3% (inactive) in assay [1], -12.8% (inactive) in assay [3], 13.7% (inactive) in assay [7] and 15.2% (inactive) in assay [8]. Moreover, in assay [2], the inhibition of aggregation was -13.4% (inactive). The nuclei count turned out to be 118% in assay [2] and 113% in assay [3]. Besides, the values for the fluorescence slope in assay [4] and in assay [6] were -0.426 (inactive) and 0.00701 (inactive), respectively. Besides, in assay [5], the NADPH fluorescence slope is 6.8e-05 (inactive).

With `Cc1ccc(-c2noc(C3CCCN(C(=O)c4ccc(F)cc4F)C3)n2)cc1` (centres undefined), the cell count in assay [1] stood at 753. The inhibition in assay [1] is -11.3% (inactive); in assay [3], -21.5% (inactive); in assay [7] it was -9.91% (inactive); in assay [8] it was -43.3% (inactive). Also, the inhibition of aggregation in assay [2] was 1.1% (inactive). Further, the nuclei count in assay [2] turned out to be 58.6%; in assay [3] it was 124%. In addition, the fluorescence slope in assay [4] was -0.274 (inactive); in assay [6] it was 0.00592 (inactive). Besides, the NADPH fluorescence slope in assay [5] was -6.5e-06 (inactive).

With `Cn1cnnc1SCC(=O)Nc1ccccc1Sc1ccccc1`, the cell count in assay [1] was determined as 740. Moreover, the inhibition in assay [1] is 4% (inactive); in assay [3] it was -36.2% (inactive); in assay [7] it was 13.5% (inactive); in assay [8], 8.17% (inactive). For the same compound, the inhibition of aggregation in assay [2] is -6.3% (inactive). In addition, the nuclei count in assay [2] is 93.3%; in assay [3], 127%. Besides, the fluorescence slope is -0.215 (inactive) in assay [4] and 0.00628 (inactive) in assay [6]. In addition, the NADPH fluorescence slope in assay [5] was -2.9e-05 (inactive).
